Reference: ChEMBL document CHEMBL5303300, “EUbOPEN Chemogenomics Library - Multiplex” (2023)
Where “and” joins values, the source holds several entries; their conditions need not be identical. Equal entries are not always repeated.

How the values were obtained:
[1] = system: HEK-293T; assay: Multiplex assay against HEK293T; type: toxicity, cell-based; details: human, number of replicates 2
How it was run: (§1)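 Per cents of healthy-nucleus cells form the tubulin, mitochondrial-mass and membrane-permeability phenotype values. Live cells were stained at seeding with Hoechst33342, BioTracker Green Microtubule Cytoskeleton Dye, MitoTracker Red and Annexin V Alexa Fluor 680. After compound addition they were imaged on a CQ1 microscope at 37°C and 5% CO2, and CellPathfinder machine-learning gating split them into Hoechst high-intensity objects or normal cells, normal cells into healthy, pyknosed or fragmented nuclei, and pyknosed cells into mitotic or apoptotic.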

[2] = system: U2OS; assay: Multiplex assay against U2OS; type: toxicity, cell-based; details: human, number of replicates 2; how it was run: as §1
[3] = 24 h, 1 µM, compound concentration 1 uM
[4] = 24 h, 10 µM, compound concentration 10 uM
[5] = 48 h, 1 µM, compound concentration 1 uM
[6] = 48 h, 10 µM, compound concentration 10 uM
[7] = 12 h, 1 µM, compound concentration 1 uM
[8] = 12 h, 10 µM, compound concentration 10 uM

`CC1(C)C(=O)N([C@H]2CCc3c(O)cccc32)c2nc(Nc3cccc(CN4CCCC4)c3)ncc21` was tested, and the “Population Hoechst High Intensity Objects (%)” value [1, 3] was 17% and 25%, the “Population Membrane Permeable-Phenotype (%)” value [1, 3] was 2% and 3% and the “Population Mitochondria Different-Phenotype (%)” value [1, 3] was 60% and 63%. The “Population Normal (%)” value [1, 3] was 82% and 74%, the “Population Pyknosed Nuclei (%)” value [1, 3] was 7% and 9% and the “Population Tubulin-Different-Phenotype (%)” value [1, 3] was 92% and 89%. For the same compound, the “Total Cell Count” value [1, 3] was 296 and 243, the “Population Apoptotic (%)” value [1, 4] was 90% and 88% and the “Population Fragmented Nuclei (%)” value [1, 4] was 4% and 3%. For the same compound, the “Population Healthy Nuclei (%)” value [1, 4] was 77% and 75%, the “Population Hoechst High Intensity Objects (%)” value [1, 4] was 21% and the “Population Membrane Permeable-Phenotype (%)” value [1, 4] was 3% and 1%. The “Population Mitochondria Different-Phenotype (%)” value [1, 4] was 94% and 96%, the “Population Mitotic Cells (%)” value [1, 4] was 9% and 11% and the “Population Normal (%)” value [1, 4] was 78%. The “Population Pyknosed Nuclei (%)” value [1, 4] was 18% and 21%, the “Population Tubulin-Different-Phenotype (%)” value [1, 4] was 96% and 94% and the “Total Cell Count” value [1, 4] was 220 and 205. The “Population Apoptotic (%)” value [1, 5] was 61% and 45%, the “Population Fragmented Nuclei (%)” value [1, 5] was 7% and 6% and the “Population Healthy Nuclei (%)” value [1, 5] was 87% and 89%. For the same compound, the “Population Hoechst High Intensity Objects (%)” value [1, 5] was 20% and 17%, the “Population Membrane Permeable-Phenotype (%)” value [1, 5] was 2% and 0% and the “Population Mitochondria Different-Phenotype (%)” value [1, 5] was 26% and 29%. For the same compound, the “Population Mitotic Cells (%)” value [1, 5] was 38% and 54%, the “Population Normal (%)” value [1, 5] was 79% and 82% and the “Population Pyknosed Nuclei (%)” value [1, 5] was 4%. The “Population Tubulin-Different-Phenotype (%)” value [1, 5] was 84% and 87%, the “Total Cell Count” value [1, 5] was 362 and 302 and the “Population Apoptotic (%)” value [1, 6] was 88% and 89%. For the same compound, the “Population Fragmented Nuclei (%)” value [1, 6] was 3% and 1%, the “Population Healthy Nuclei (%)” value [1, 6] was 71% and 74% and the “Population Hoechst High Intensity Objects (%)” value [1, 6] was 22% and 24%. For the same compound, the “Population Membrane Permeable-Phenotype (%)” value [1, 6] was 0%, the “Population Mitochondria Different-Phenotype (%)” value [1, 6] was 94% and the “Population Mitotic Cells (%)” value [1, 6] was 11% and 10%. The “Population Normal (%)” value [1, 6] was 77% and 75%, the “Population Pyknosed Nuclei (%)” value [1, 6] was 24% and the “Population Tubulin-Different-Phenotype (%)” value [1, 6] was 98% and 97%. The “Total Cell Count” value [1, 6] was 227 and 202, the “Population Apoptotic (%)” value [2, 7] was 50% and 79% and the “Population Healthy Nuclei (%)” value [2, 7] was 25% and 70%. For the same compound, the “Population Hoechst High Intensity Objects (%)” value [2, 7] was 0%, the “Population Membrane Permeable-Phenotype (%)” value [2, 7] was 0% and 6% and the “Population Mitochondria Different-Phenotype (%)” value [2, 7] was 0% and 17%. For the same compound, the “Population Mitotic Cells (%)” value [2, 7] was 50% and 20%, the “Population Normal (%)” value [2, 7] was 100% and the “Population Pyknosed Nuclei (%)” value [2, 7] was 22%. The “Population Tubulin-Different-Phenotype (%)” value [2, 7] was 55% and 51%, the “Population Apoptotic (%)” value [2, 8] was 90% and 88% and the “Population Healthy Nuclei (%)” value [2, 8] was 28% and 42%. The “Population Hoechst High Intensity Objects (%)” value [2, 8] was 0% and 2%, the “Population Membrane Permeable-Phenotype (%)” value [2, 8] was 62% and 26% and the “Population Mitochondria Different-Phenotype (%)” value [2, 8] was 50% and 59%. The “Population Mitotic Cells (%)” value [2, 8] was 9% and 11%, the “Population Normal (%)” value [2, 8] was 100% and 97% and the “Population Pyknosed Nuclei (%)” value [2, 8] was 39% and 49%. The “Population Tubulin-Different-Phenotype (%)” value [2, 8] was 62% and 73%, the “Population Apoptotic (%)” value [2, 3] was 80% and 81% and the “Population Healthy Nuclei (%)” value [2, 3] was 25% and 59%. For the same compound, the “Population Hoechst High Intensity Objects (%)” value [2, 3] was 0%, the “Population Membrane Permeable-Phenotype (%)” value [2, 3] was 0% and 6% and the “Population Mitochondria Different-Phenotype (%)” value [2, 3] was 0% and 16%. The “Population Mitotic Cells (%)” value [2, 3] was 20% and 18%, the “Population Normal (%)” value [2, 3] was 100% and the “Population Pyknosed Nuclei (%)” value [2, 3] was 31% and 29%. For the same compound, the “Population Tubulin-Different-Phenotype (%)” value [2, 3] was 62% and 42%, the “Population Apoptotic (%)” value [2, 4] was 90% and 92% and the “Population Healthy Nuclei (%)” value [2, 4] was 31% and 20%. For the same compound, the “Population Hoechst High Intensity Objects (%)” value [2, 4] was 0% and 2%, the “Population Membrane Permeable-Phenotype (%)” value [2, 4] was 44% and 36% and the “Population Mitochondria Different-Phenotype (%)” value [2, 4] was 66% and 72%. For the same compound, the “Population Mitotic Cells (%)” value [2, 4] was 9% and 8%, the “Population Normal (%)” value [2, 4] was 100% and 97% and the “Population Pyknosed Nuclei (%)” value [2, 4] was 37% and 71%. The “Population Tubulin-Different-Phenotype (%)” value [2, 4] was 55% and 83%, the “Population Apoptotic (%)” value [2, 5] was 91% and 94% and the “Population Hoechst High Intensity Objects (%)” value [2, 5] was 3% and 1%. For the same compound, the “Population Membrane Permeable-Phenotype (%)” value [2, 5] was 50% and 21%, the “Population Mitochondria Different-Phenotype (%)” value [2, 5] was 0% and 22% and the “Population Mitotic Cells (%)” value [2, 5] was 8% and 5%. The “Population Normal (%)” value [2, 5] was 96% and 98%, the “Population Pyknosed Nuclei (%)” value [2, 5] was 37% and 47% and the “Population Tubulin-Different-Phenotype (%)” value [2, 5] was 50% and 51%. For the same compound, the “Population Apoptotic (%)” value [2, 6] was 97% and 81%, the “Population Healthy Nuclei (%)” value [2, 6] was 12% and 15% and the “Population Hoechst High Intensity Objects (%)” value [2, 6] was 1% and 2%. The “Population Membrane Permeable-Phenotype (%)” value [2, 6] was 77% and 50%, the “Population Mitochondria Different-Phenotype (%)” value [2, 6] was 77% and 50% and the “Population Normal (%)” value [2, 6] was 98% and 97%. For the same compound, the “Population Pyknosed Nuclei (%)” value [2, 6] was 81% and 28% and the “Population Tubulin-Different-Phenotype (%)” value [2, 6] was 81% and 83%.
